These results are taken from ChEMBL document CHEMBL1156545, “Unusual C25 steroid isomers with bicyclo[4.4.1]A/B rings from a volcano ash-derived fungus Penicillium citrinum” (J Nat Prod, 2008).

Activity calls are given as the source filed them. The rule behind the calls is not given here.

Test [1] has as its target T1, G-protein coupled receptor 12 (Homo sapiens) (UniProt P47775).
T1 sequence (whole entry): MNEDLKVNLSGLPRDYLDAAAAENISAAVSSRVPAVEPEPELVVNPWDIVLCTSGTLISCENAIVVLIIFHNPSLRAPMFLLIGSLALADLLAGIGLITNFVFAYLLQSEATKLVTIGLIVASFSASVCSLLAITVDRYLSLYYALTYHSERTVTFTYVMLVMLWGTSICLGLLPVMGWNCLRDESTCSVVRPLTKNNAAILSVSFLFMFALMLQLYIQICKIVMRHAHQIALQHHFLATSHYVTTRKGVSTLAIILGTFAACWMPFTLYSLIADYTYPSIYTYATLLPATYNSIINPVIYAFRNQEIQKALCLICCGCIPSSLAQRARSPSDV
In words: Activity at GPR12 expressed in CHO cells assessed as induction of cAMP production at 10 uM. The format is functional, cell-based. An outline of the steps: (§1)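 Test compounds at 10 µM applied to CHO cells transfected with GPR12 and, in parallel, to untransfected wild-type CHO cells, which serve as the receptor-free comparison. The read-out is cAMP production in each cell line. The assay follows literature cAMP methods.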

A further test deals with CHO. In words: Induction of cAMP generation in wild-type CHO cells at 10 uM. It is filed as functional, cell-based. Conditions: Cricetulus griseus. The method, boiled down: as §1

As for `C[C@H](O)/C=C/[C@](C)(O)[C@H]1CC[C@H]2C3=CC(=O)[C@H]4CC(=CC[C@H](O)C4)[C@H]3CC[C@@]21C`, the result in test [1] was Active. Also, the outcome with CHO was inactive.

For the molecule `C/C(=C\[C@@H](O)[C@H](C)O)[C@H]1CC[C@H]2C3=CC(=O)[C@H]4CC(=CC[C@H](O)C4)[C@H]3CC[C@]12C`, in test [1], the result was Active. The outcome in the test with CHO was inactive.

As to `C[C@@H](O)/C=C/[C@](C)(O)[C@H]1CC[C@H]2C3=CC(=O)[C@H]4CC(=CC[C@H](O)C4)[C@H]3CC[C@@]21C`, the result in test [1] was Active. Besides, in the test on CHO, the result was inactive.

`CO[C@H](/C=C(\C)[C@H]1CC[C@H]2C3=CC(=O)[C@H]4CC(=CC[C@H](O)C4)[C@H]3CC[C@]12C)[C@@H](C)O`: the outcome in test [1] was Active. The outcome in the test on CHO was inactive.

Take `C/C(=C\[C@H](O)[C@H](C)O)[C@H]1CC[C@H]2C3=CC(=O)[C@H]4CC(=CC[C@H](O)C4)[C@H]3CC[C@]12C`: the result in test [1] was Active. Also, the outcome with CHO was inactive.
